Results as given in publication PMC9990178 (Cell Chemical Biology, 2023).

Columns and labels:
Smad3 phosphorylation [1] = assay: N protein-induced Smad3 phosphorylation/activation in HFL-1 cells; assay type: cell-based, human
α-SMA = assay: N protein-induced α-SMA/COL1A1 expression; assay type: cell-based, human
Method in brief: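 HFL-1 cells transfected with N protein plasmid, then exposed to test compounds (10 µM for derivative comparison; otherwise varied times and doses). α-SMA and COL1A1 measured by western blot, normalized to tubulin. For collagen secretion, culture medium concentrated, held 16 h at 4°C and centrifuged; pellet dissolved in 0.05 M acetic acid, stained with Sirius red, washed, extracted, and read at 530 nm.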

TβRI polymerization = TβRI polymerization (Homo sapiens, UniProt P36897); assay: Crosslinking assay, N protein-induced TβRI polymerization; assay type: cell-based; conditions: HFL-1 cells, 24 h
[2] = system: Smad2/3 nuclear translocation; assay: Smad2/3 nuclear translocation in HFL-1 cells; assay type: cell-based, human; conditions: 24 h
Method in brief: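 HFL-1 cells expressing N protein treated with test compound for 24 h. Fixed in 4% formaldehyde and blocked in PBS with 3% BSA and 0.2% Triton X-100. Primary antibody overnight at 4°C; secondary antibody 1 h at room temperature in the dark; nuclei stained with DAPI for 10 min. Smad2/3 localization imaged by confocal microscopy.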

TβRI phosphorylation = assay: N protein-induced TβRI phosphorylation in HFL-1 cells; assay type: cell-based, human; conditions: 10 μM, 24 h
Smad3 = Smad3 (Homo sapiens, UniProt P84022); assay: ITC assay, RMY-205 binding to Smad3
Method in brief: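 Isothermal titration calorimetry. Sample cell loaded with GST-Smad3 at 20 µM; injector loaded with test compound at 0.2 mM. Compound titrated stepwise into the Smad3 solution, with PBS as control. Heat changes analyzed to derive binding.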

MH1 domain of Smad3 = MH1 domain of Smad3 (Homo sapiens, UniProt P84022); assay: ITC assay, binding to MH1 domain of Smad3
Smad2 = Smad2 (Homo sapiens, UniProt Q15796); assay: ITC assay, binding to Smad2; conditions: GST-tagged protein
TβRI = TβRI (Homo sapiens, UniProt P36897); assay: ITC assay, binding to TβRI; conditions: GST-tagged protein
[3] = system: CAGA luciferase reporter gene (a Smad3/4-dependent reporter); assay: CAGA luciferase reporter; assay type: cell-based, human; conditions: 20 μM, Smad3-dependent manner
Method in brief: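 Cells co-transfected with a CAGA luciferase reporter (Smad3/4-dependent), a β-galactosidase expression vector and other plasmids, including N protein. Lysed 24 h after transfection; luciferase and β-gal activities measured. Luciferase activity normalized to β-gal to correct for transfection efficiency.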

[4] = Pharmacokinetic analysis in ICR mice; assay type: in vivo; conditions: male, mouse, plasma
Method in brief: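 Male ICR mice (8 weeks) received a single dose of test compound: 2 mg/kg i.v., or 10 mg/kg i.p. or by oral gavage. Blood sampled at 5, 15 and 30 min and at 1, 2, 4, 8 and 24 h. Plasma obtained by centrifugation at 1,500g for 10 min, and compound content in plasma assayed.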

Smad2 phosphorylation = assay: N protein-induced Smad2 phosphorylation in HFL-1 cells; assay type: cell-based, human; conditions: 20 μM, 36 h
Method in brief: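 HFL-1 cells transfected overnight with N protein plasmid, then exposed to test compound for 36 h (20 µM unless specified). Lysates boiled 10 min in SDS buffer, run on SDS-PAGE, transferred to PVDF and immunoblotted with ECL detection. p-Smad2 and p-Smad3 band intensities normalized to tubulin.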

TGF-β/Smad signaling = assay: TGF-β-induced Smad3 phosphorylation and α-SMA/COL1A1 expression in cell lines; assay type: cell-based, human; conditions: 36 h
Smad3 phosphorylation [5] = assay: Nocodazole-induced Smad3 phosphorylation; assay type: cell-based, human; conditions: HFL-1, LX-2, and AC-16 cells; nocodazole 100 ng/mL, 12 h
TβRI-Smad2 interaction = TβRI-Smad2 interaction (Homo sapiens, UniProt Q15796); assay: Co-IP, N protein-induced TβRI-Smad2 interaction; assay type: cell-based; conditions: coIP
Method in brief: (§1)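 HFL-1 cells transfected with an N protein plasmid using ViaFect. Lysates incubated 3 h with primary antibody plus protein G-Sepharose beads. Beads washed three times with NP-40 lysis buffer. Immunoprecipitates boiled in SDS loading buffer, resolved by SDS-PAGE, transferred to PVDF and probed; bands detected by enhanced chemiluminescence.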

[6] = system: N protein-TβRI, TβRI-TβRII, TβRI-FKBP12 interactions; assay: Co-IP, interactions N protein-TβRI, TβRI-TβRII, TβRI-FKBP12; assay type: cell-based, human; conditions: HFL-1 cells
Method in brief: as §1

MH1-MH2 interaction = MH1-MH2 interaction (Homo sapiens, UniProt P84022); assay: coIP and GST pull-down, MH1-MH2 interaction of Smad3; assay type: biochemical; conditions: coIP assay, GST pull-down assay
Method in brief: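 GST-tagged proteins expressed in E. coli BL21 and purified on glutathione-sepharose; His-tagged proteins purified on Ni-NTA. GST or GST-fusion bound to glutathione beads in PBS for 1 h at 4°C, washed with PBS, then with modified NP-40 buffer. CoIP: lysates incubated 3 h with antibody plus protein G-Sepharose, washed, and immunoblotted.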

[7] = system: IL6, IL8, CCL2, CXCL10 mRNA; assay: qRT-PCR of N protein-induced cytokine mRNA in HFL-1 cells; assay type: cell-based, human; conditions: 20 μM
[8] = system: Smad3 binding to promoters; assay: ChIP assay, Smad3 binding to cytokine gene promoters in HFL-1 cells; assay type: cell-based, human; conditions: ChIP analysis
Method in brief: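 HFL-1 cells crosslinked with 1% formaldehyde for 10 min at room temperature, washed in ice-cold PBS, and lysed in SDS lysis buffer (1% SDS, 10 mM EDTA, 50 mM Tris pH 8.1) with protease inhibitors. Chromatin sonicated to 500–1000 bp, then incubated overnight at 4°C with antibody or rabbit IgG. Complexes pulled down on protein G-Sepharose, washed, eluted, crosslinks reversed, proteinase K-treated.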

[9] = system: THP1 macrophages and differentiated HL60 neutrophils; assay: Transwell chemotaxis assay, recruitment by N protein-expressing HFL-1 cells; assay type: cell-based, human; conditions: 20 μM
Method in brief: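 HFL-1 cells in 24-well plates transfected with plasmids for 12 h, then switched to serum-free Ham's F12 for a further 24 h. THP-1 macrophages seeded in the upper transwell chamber and incubated 16 h. Non-migrated cells removed with a swab; migrated cells stained with crystal violet.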

[10] = system: primary mouse pulmonary fibroblasts; assay type: cell-based; conditions: 20 μM, 36 h
Method in brief: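 Primary pulmonary fibroblasts grown out from minced mouse lung (1 mm³ explants) in DMEM with 10% FBS; medium changed every 2 days, passaged with trypsin after one week. Cells transfected with N protein plasmid, then treated with test compound at 20 µM for 36 h. α-SMA and COL1A1 measured by western blot, normalized to tubulin.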

[11] = system: primary bone marrow-derived macrophages (BMDMs) and primary neutrophils; assay type: cell-based; conditions: mouse primary lung fibroblasts expressing N protein, 20 μM
Method in brief: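 BMDMs: mouse tibial marrow flushed, red cells lysed, filtered at 40 µm, cultured 8 days in DMEM with 25% L929-conditioned medium. Neutrophils: isolated from marrow on a Percoll gradient (52/64/72%) at 1,545 g for 30 min at room temperature; 64/72% interface collected. Migration of both cell types toward N protein-expressing primary lung fibroblasts assessed.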

[12] = system: N protein-induced pulmonary fibrosis; assay: N protein; assay type: in vivo, C57BL/6J mice; conditions: 10 mg/kg weekly for 30 days
Method in brief: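 Male C57BL/6J mice (8 weeks) given N protein-expressing AAV or control AAV intranasally in 50 µL PBS. From day 4, test compound 10 mg/kg in saline given i.p. weekly. Sacrificed at day 30; n = 6 per group. Lung Smad3 phosphorylation assessed by western blot.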

[13] = system: Adriamycin-induced renal fibrosis; assay: Adriamycin-induced renal fibrosis mouse model; assay type: in vivo, C57BL/6J mice; conditions: 3 mg/kg intraperitoneally daily, 7 days
[14] = Body and organ weight, behavior during RMY-205 administration; assay type: in vivo, mice

Chain of TβRI polymerization (P36897 34-503): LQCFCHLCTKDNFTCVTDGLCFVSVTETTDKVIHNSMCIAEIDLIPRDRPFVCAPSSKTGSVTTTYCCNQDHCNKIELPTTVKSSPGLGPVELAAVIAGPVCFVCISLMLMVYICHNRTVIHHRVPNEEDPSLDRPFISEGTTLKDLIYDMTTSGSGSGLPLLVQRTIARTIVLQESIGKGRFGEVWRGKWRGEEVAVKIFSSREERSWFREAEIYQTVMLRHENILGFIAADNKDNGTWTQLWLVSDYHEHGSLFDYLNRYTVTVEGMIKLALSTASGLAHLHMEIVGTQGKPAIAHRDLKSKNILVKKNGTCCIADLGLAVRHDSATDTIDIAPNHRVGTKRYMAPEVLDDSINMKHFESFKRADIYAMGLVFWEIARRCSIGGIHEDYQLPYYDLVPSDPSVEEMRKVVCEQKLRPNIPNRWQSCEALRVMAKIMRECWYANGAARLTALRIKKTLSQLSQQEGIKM
Chain of TβRI (P36897 34-503): as above
Chain of Smad3 (P84022 whole entry): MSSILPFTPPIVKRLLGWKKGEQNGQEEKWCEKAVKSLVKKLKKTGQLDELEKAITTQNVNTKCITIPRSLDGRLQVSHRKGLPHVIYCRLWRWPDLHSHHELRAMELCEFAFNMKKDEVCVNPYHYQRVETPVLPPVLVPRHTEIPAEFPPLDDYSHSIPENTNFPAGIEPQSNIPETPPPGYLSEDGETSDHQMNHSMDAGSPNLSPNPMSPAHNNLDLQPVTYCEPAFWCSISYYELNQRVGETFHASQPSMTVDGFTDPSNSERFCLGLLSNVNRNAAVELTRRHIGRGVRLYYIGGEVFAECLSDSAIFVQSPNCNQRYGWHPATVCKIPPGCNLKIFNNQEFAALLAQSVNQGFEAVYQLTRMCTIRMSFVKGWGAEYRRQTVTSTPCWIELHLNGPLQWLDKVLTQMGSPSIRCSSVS
Chain of MH1-MH2 interaction (P84022 10-136 limits assumed): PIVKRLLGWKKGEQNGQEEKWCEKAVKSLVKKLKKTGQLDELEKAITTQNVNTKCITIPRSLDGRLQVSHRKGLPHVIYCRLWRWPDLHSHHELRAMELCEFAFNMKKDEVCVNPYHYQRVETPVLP
Chain of MH1-MH2 interaction (P84022 232-425 partner limits assumed): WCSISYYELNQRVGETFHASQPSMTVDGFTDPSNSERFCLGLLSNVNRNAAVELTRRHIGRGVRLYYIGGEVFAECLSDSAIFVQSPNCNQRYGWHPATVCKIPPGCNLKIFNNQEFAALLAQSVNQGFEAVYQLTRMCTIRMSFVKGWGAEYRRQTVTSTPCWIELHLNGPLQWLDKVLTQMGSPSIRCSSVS
Chain of MH1 domain of Smad3 (P84022 10-136 limits assumed): as the sequence (P84022 10-136 limits assumed) above
Chain of TβRI-Smad2 interaction (Q15796 2-467 limits assumed): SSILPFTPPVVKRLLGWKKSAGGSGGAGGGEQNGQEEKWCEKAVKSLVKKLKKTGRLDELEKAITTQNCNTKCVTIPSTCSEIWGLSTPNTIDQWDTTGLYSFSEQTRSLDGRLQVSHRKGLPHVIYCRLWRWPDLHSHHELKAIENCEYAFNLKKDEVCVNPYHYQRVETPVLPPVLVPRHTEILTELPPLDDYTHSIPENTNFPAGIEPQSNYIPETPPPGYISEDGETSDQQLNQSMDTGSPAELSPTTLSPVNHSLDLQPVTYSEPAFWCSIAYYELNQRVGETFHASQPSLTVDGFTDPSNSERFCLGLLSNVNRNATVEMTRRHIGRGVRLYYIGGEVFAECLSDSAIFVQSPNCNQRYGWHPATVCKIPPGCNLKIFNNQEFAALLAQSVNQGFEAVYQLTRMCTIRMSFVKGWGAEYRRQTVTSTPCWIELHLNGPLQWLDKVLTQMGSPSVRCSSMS
Chain of Smad2 (Q15796 whole entry): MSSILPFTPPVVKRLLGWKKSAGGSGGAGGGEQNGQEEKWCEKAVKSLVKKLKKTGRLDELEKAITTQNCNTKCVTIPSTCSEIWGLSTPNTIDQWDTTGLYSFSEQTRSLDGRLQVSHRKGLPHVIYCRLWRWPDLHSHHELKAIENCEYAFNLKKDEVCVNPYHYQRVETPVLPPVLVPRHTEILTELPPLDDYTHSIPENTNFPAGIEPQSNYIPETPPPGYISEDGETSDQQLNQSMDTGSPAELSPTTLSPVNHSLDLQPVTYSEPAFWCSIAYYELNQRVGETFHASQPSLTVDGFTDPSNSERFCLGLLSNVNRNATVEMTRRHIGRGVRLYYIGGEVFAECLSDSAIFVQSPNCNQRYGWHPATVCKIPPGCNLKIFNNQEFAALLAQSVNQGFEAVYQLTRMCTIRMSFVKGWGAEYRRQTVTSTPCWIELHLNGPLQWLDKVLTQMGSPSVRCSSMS

COc1cc2c(cc1OC)CN(C(=O)/C=C/c1c(-c3ccccc3)n(C)c3ncccc13)CC2 [(E)-SIS3]
N protein-induced Smad3 activation (Smad3 phosphorylation [1]; 3 μM, 36 h): no inhibitory effect

Cc1cccc(-c2[nH]c(C(C)(C)C)nc2-c2ccc3c(c2)OCO3)n1 [SB505124, reference compound]
N protein-induced expression of α-SMA and COL1A1 (α-SMA; HFL-1 cells, 10 μM, 24 h): failed to elevate
N protein-induced Smad phosphorylation, nuclear translocation, and transactivation activity (Smad3 phosphorylation [1]; 10 μM, 24 h): lost its ability to induce
N protein-induced TβRI polymerization (TβRI polymerization; 10 μM): could not prevent
Smad2/3 localization in the presence of N protein ([2]; 10 μM): remain in the cytosol
N protein-induced TβRI phosphorylation (TβRI phosphorylation): could block

O=c1c(O)c(N2CCN(Cc3ccc(Br)cc3F)CC2)oc2ccccc12 [RMY-205, 2-(4-(4-bromo-2-fluorobenzyl)piperazin-1-yl)-3-hydroxy-4H-chromen-4-one]
Kd (Smad3): 8 µM
Kd (MH1 domain of Smad3): 13.3 µM
binding to Smad2 (Smad2): not to either Smad2 or TβRI
binding to TβRI (TβRI): not to either Smad2 or TβRI
N protein-induced α-SMA and COL1A1 expression levels and collagen secretion (α-SMA; HFL-1 cells, time- and dose-dependent manner): downregulate
α-SMA inhibition ratio (%) (α-SMA; N-protein transfected HFL-1 cells, 10 μM, 24 h): 50.9 ± 14.0%
N protein-induced transactivation activity of Smad [3]: inhibited
AUC ([4]; ip, 10 mg/kg): 2130 ng·h/mL
AUC(0-inf) ([4]; ip, 10 mg/kg): 2130 ng·h/mL
Cmax ([4]; ip, 10 mg/kg): 1820 ng/mL
Tmax ([4]; ip, 10 mg/kg): 0.19 h
bioavailability ([4]; ip, 10 mg/kg): 42.8%
half-life ([4]; ip, 10 mg/kg): 8.26 h
AUC ([4]; iv, 2 mg/kg): 995 ng·h/mL
AUC(0-inf) ([4]; iv, 2 mg/kg): 995 ng·h/mL
Vd ([4]; iv, 2 mg/kg): 3 L/kg
clearance ([4]; iv, 2 mg/kg): 34 mL/min/kg
half-life ([4]; iv, 2 mg/kg): 1.98 h
AUC ([4]; po, 10 mg/kg): 1870 ng·h/mL
AUC(0-inf) ([4]; po, 10 mg/kg): 1870 ng·h/mL
Cmax ([4]; po, 10 mg/kg): 1040 ng/mL
Tmax ([4]; po, 10 mg/kg): 0.33 h
bioavailability ([4]; po, 10 mg/kg): 37.6%
half-life ([4]; po, 10 mg/kg): 2.55 h
N protein-induced phosphorylation of Smad3 (Smad3 phosphorylation [1]; 20 μM, 36 h): inhibition
N protein-induced phosphorylation of Smad2 (Smad2 phosphorylation): not of Smad2
TGF-β-induced Smad3 phosphorylation and α-SMA and COL1A1 expression (TGF-β/Smad signaling; HFL-1, AC16, LX-2 and human primary dermal cells, TGF-β 2 ng/mL): effectively inhibited
inhibition of TGF-β-induced Smad3 phosphorylation and α-SMA expression, compared with (E)-SIS3 (TGF-β/Smad signaling; HFL-1 cells, (E)-SIS3 3 μM): comparable with that by (E)-SIS3
nocodazole-induced Smad3 phosphorylation (Smad3 phosphorylation [5]): inhibited
N protein-induced TβRI interaction with Smad2 (TβRI-Smad2 interaction): not with Smad2
interactions between N protein and TβRI, TβRI and TβRII, or TβRI and FKBP12 [6]: did not interfere
N protein-induced TβRI polymerization (TβRI polymerization; 20 μM): not influenced
interaction between MH1 and MH2 domains (MH1-MH2 interaction): substantially enhance
N protein-induced Smad2/3 nuclear translocation ([2]; 20 μM): blocked
N protein-induced mRNA expression of IL6, IL8, CCL2, and CXCL10 [7]: downregulated
Smad3 binding to the promoters of genes of cytokines [8]: inhibited
recruiting THP1 macrophages and differentiated HL60 neutrophils by N protein [9]: attenuation
N protein-elevated mRNA of CCL2, CXCL10, and IL-6 expression and their release levels [10]: suppression
N protein-induced α-SMA and COL1A1 expression [10]: significantly inhibited
recruitment of primary BMDMs and primary neutrophils [11]: abolished
N protein-induced phosphorylation of Smad3 in lung [12]: suppression
N protein-induced secretion of CCL2, CXCL10, and IL-6 in bronchoalveolar lavage fluid [12]: suppression
N protein-promoted infiltration of macrophages and neutrophils in the lung tissue [12]: markedly attenuated
alveolar septal thickening, α-SMA expression and collagen deposition ([12]; intraperitoneally): alleviated alveolar septal thickening and decreased α-SMA expression and collagen deposition
renal fibrosis, Smad3 phosphorylation and COL1A1 expression induced by Adriamycin [13]: effectively alleviate
weight of the mice and of various organs (heart, liver, spleen, lungs, kidneys) ([14]; 10 mg/kg for 30 days): not significantly changed
behavior, weight of the body or various organs ([14]; during administration of RMY-205): no abnormal behavior or weight loss
